# Source: PubChem (Broad Institute)
# S100A4 MyoIIA – blocks human S100A4 binding to myosin IIA peptide; P26447; S100A4/TAMRA-MyoIIA peptide fluorescence polarization; inhibition, % at 10.7 µM; 0.14% of 360,000 active; AID 652163;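 active means mean inhibition of at least 70% across replicates, with every replicate also reaching that level; inconclusive means mean inhibition reaches 70% but some replicates fall short; inactive means mean inhibition below 70%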
# Target sequence (P26447 whole entry, looked up): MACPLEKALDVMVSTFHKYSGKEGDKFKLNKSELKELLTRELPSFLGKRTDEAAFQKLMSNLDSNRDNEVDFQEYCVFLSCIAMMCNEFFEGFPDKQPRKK
#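 Test system: S100A4 monomer protein; Medium: HEPES pH 7.2 with CaCl2, KCl, NaCl, DTT, Triton; Probe or stimulus: TAMRA-labelled myosin IIA heavy-chain peptide probe, 5 nM; Doses: one dose per compound; Times: polarization read 5 min after assay mix addition, stable 5–60 min; Benchmarks: neutral control DMSO, positive control TFP.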
# SR-BI DiI-HDL act – SR-BI HDL lipid transfer activation; CHO ldlA[mSR-BI] cells, DiI-HDL uptake fluorescence, 3 h; 100 = double the neutral-control signal; activation, % at 12.5 µM; 0.096% of 320,000 active; AID 504775;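 active means mean replicate activation of at least 60% and every replicate at or above 60%; inconclusive means mean or all-replicate condition met, but not both; inactive means mean below 60% and not all replicates reaching 60%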
#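 Assay system: CHO ldlA[mSR-BI] cells, LDL receptor-null, SR-BI overexpressing; medium: Ham's F12 with 0.5% BSA, HEPES 25 mM, pH 7.4; also added: DiI-HDL 10 µg/mL; timing: 3 h uptake period with compound, 37 °C; signal: DiI fluorescence, bottom read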
# dFosB act – activators of mouse delta FosB homodimer; activation, % at 25 µM; P13346; 0.99% of 340,000 active; purified delta FosB, TAMRA-CDK5 oligo fluorescence polarization; percent of positive-control signal above neutral wells; AID 493131;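 active means mean activation above about 17%, with every replicate also reaching it, limit read from the data, passing the limit was not always enough; inconclusive means only one of the two conditions met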
# SR-BI DiI inh – blocks mouse SR-BI lipid uptake from DiI-HDL; inhibition, % at 12.5 µM; ldlA[mSR-BI] CHO cells, DiI-HDL uptake fluorescence, 3 h; 0.96% of 320,000 active;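 active means mean replicate inhibition of at least 70% and a set share of replicates each scoring 70 or more; inconclusive means meets just one of the two criteria; inactive means fails both criteria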
# Target sequence (Q61009 whole entry, looked up): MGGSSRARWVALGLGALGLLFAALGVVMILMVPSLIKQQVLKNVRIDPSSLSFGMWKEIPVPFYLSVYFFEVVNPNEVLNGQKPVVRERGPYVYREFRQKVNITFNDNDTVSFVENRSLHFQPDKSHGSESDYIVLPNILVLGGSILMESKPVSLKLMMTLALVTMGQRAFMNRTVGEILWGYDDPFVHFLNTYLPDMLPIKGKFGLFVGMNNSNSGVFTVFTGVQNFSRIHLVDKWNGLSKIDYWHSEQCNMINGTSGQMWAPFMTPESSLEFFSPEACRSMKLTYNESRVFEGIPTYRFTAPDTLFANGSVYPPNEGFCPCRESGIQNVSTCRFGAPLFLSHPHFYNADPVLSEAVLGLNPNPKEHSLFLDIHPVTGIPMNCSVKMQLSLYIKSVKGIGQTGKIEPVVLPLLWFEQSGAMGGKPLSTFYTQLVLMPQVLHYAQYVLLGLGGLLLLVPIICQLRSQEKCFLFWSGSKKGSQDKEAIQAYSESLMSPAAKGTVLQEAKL
# RAD54 inh – RAD54 (human) branch migration inhibition; Q92698; RAD54 Holliday junction branch migration, FAM/BHQ fluorescence; inhibition, % at 10.4 µM; 0.14% of 360,000 active; AID 602329;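 active means mean normalized replicate activity at least 40 and at least half of replicates scoring 40 or more; inconclusive means only one of the two criteria met; inactive means mean below 40 and under half of replicates reaching 40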;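 further: inhibitors cause a drop in the FAM fluorescence signal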
# PvdQ inh – P. aeruginosa PvdQ acylase inhibition; purified PvdQ acylase, fluorescence plate reader; inhibition, % at 10 µM; 0.063% of 340,000 active; in the data active means inhibition above about 30%, passing the limit was not always enough; inconclusive means no clear call, values can overlap the other calls
# A number is an active result; . = inactive; ? = inconclusive; / = no result given. Sampled rows, rich in hits. Any-hit rate of the full collection: about 1.6%.
SMILES,S100A4 MyoIIA,SR-BI DiI-HDL act,dFosB act,SR-BI DiI inh,RAD54 inh,PvdQ inh
CCOc1ccccc1/C=C/c1onc(C)c1S(=O)(=O)N1CCC(C(=O)N2CCCCCC2)CC1,.,.,.,92,.,.
Cc1cccc(NC(=O)c2ccccc2NC(=O)Cc2ccccc2)c1C,.,.,.,.,.,.
CCOC(=O)Cc1csc(NC(=O)c2cccc(N3C(=O)CCC3=O)c2)n1,/,.,.,.,/,.
COc1ccc(NC(=O)c2ccccc2Oc2ccccc2)c(OC)c1,.,.,.,.,.,.
O=C(Nc1cccc(Cl)c1)c1ccc(NCCCN2CCOCC2)c([N+](=O)[O-])c1,/,.,.,70.9,/,.
CC1CC[C@@]2(OC1)O[C@H]1CC3[C@@H]4C[C@@H](O)[C@@]5(O)C[C@@H](O)[C@H](O)C[C@]5(C)[C@H]4CC[C@]3(C)[C@H]1[C@@H]2C (some centres undefined),.,69,.,.,/,.
C[C@@H]1CN([C@H](C)CO)S(=O)(=O)c2ccc(C3=CCCCC3)cc2O[C@@H]1CN(C)Cc1cncnc1,107,/,/,/,.,/
COC(=O)c1ccc(-c2nc3ccccc3[nH]2)cc1,/,.,.,.,.,40.2
Nc1ccc(-c2nc(-c3ccccc3)nc3ccccc23)cc1,.,.,.,72,.,.
CCOc1ccc(NC(=O)CN(C)C(=O)c2c(C)nn(-c3ccccc3)c2Cl)cc1OCC,.,.,.,.,.,.
C[C@H]1CN([C@@H](C)CO)C(=O)c2cccc(NS(=O)(=O)c3cn(C)cn3)c2O[C@@H]1CN(C)S(=O)(=O)c1ccc(Cl)cc1,.,/,/,/,.,/
CC(=O)Nc1sc2c(c1-c1nc3ccccc3s1)CCN(C(C)C)C2,/,.,35,.,78,.
COc1ccc(CNC(=O)COc2cc3c(c4oc(=O)cc(C)c24)CCC(C)(C)O3)cc1,.,.,.,.,.,.
Cc1cccc(S(=O)(=O)N2CC[C@@H]3[C@H](CO)Nc4ccc(C#Cc5ccc(F)cc5)cc4[C@@H]32)c1,97,/,/,/,.,/
COc1cc(NC(=O)c2ccc3c(c2)OCCO3)ccc1NC(=O)c1ccccc1Cl,.,.,.,89,.,.
C[C@@H]1CCCCO[C@@H](CN(C)S(=O)(=O)c2cccs2)[C@@H](C)CN([C@@H](C)CO)C(=O)c2cc(NC(=O)C3CCCCC3)ccc2O1,.,/,/,/,.,/
COc1ccccc1NC(=O)/C(C#N)=C/c1ccc(OCCN2CCOCC2)c(OC)c1,/,.,.,?,.,.
COc1c(F)c(F)c(C(=O)Nc2ccc(NC(=O)c3ccco3)cc2)c(F)c1F,/,.,?,74,.,.
Cc1cc(C)c(C(=O)COC(=O)c2ccc(NC(=O)CC#N)cc2)cc1C,.,.,.,75,.,.
CCOc1ccc(-c2cnc3ccccc3n2)cc1,.,.,.,.,.,89.7
Cc1ccc(NC(=O)Cn2c3ccc(F)cc3c3nc4n(c(=O)c32)CCS4)cc1F,.,.,.,.,.,.
Cc1ccc(C(=O)N/N=C\c2ccc(-c3ccc([N+](=O)[O-])cc3)o2)cn1,.,/,.,/,/,.
COc1ccc(C(C(=O)NCC2CCCO2)N(Cc2cccs2)C(=O)c2snc(C(N)=O)c2N)cc1OC (centres undefined),.,.,.,.,.,.
COc1cc2c(cc1OC)/C(=C/C(=O)c1ccc(OC)c([N+](=O)[O-])c1)NCC2,.,.,.,85,.,.
CCCC(=O)N1CC2(CN(S(=O)(=O)CC)C2)c2c(n(C)c3cc(OC)ccc23)[C@@H]1CO,.,/,/,/,/,/
SMILES,S100A4 MyoIIA,SR-BI DiI-HDL act,dFosB act,SR-BI DiI inh,RAD54 inh,PvdQ inh
OCCN1CCN(c2cc(-c3ccc4ccccc4c3)nc3ccnn23)CC1,.,/,/,/,.,/
O=C(CCCn1c(=O)c2cccn2c2cccnc21)NCc1cccc(Br)c1,.,.,.,.,.,.
CC1=NN(C(=O)c2ccccc2)C(O)(c2ccc(Br)cc2)C1 (centres undefined),.,.,.,94.3,/,.
Cn1c(-c2ccsc2)c(-c2cccs2)c2cc(-c3ccc4cc[nH]c4c3)ccc21,.,.,.,77,.,.
O=C(Nc1ccccc1N1CCOCC1)C1CCN(S(=O)(=O)c2ccccc2F)CC1,/,214.3,.,.,.,.
C/C(=N/Nc1nc(-c2ccc(Cl)cc2)cs1)c1cccs1,/,.,.,79,.,.
COc1cc(C(=O)Nc2ccc3c(c2)OCCO3)ccc1OC(F)F,/,.,.,79,.,.
CN1CCN(c2ccc(NC(=O)c3ccc(Oc4ccccc4)cc3)cc2)CC1,.,/,.,/,.,.
C=CCCC(=O)Nc1nc(C)c(-c2csc(Nc3cccc(OC)c3)n2)s1,.,.,.,87,.,.
CO[C@@H]1CN(C)C(=O)c2ccc(NC(=O)CC(F)(F)F)cc2OC[C@@H](C)N(CC2CC2)C[C@@H]1C,.,/,/,/,/,/
Cc1cc(C)cc(OCC(=O)Nc2ccc(N3CCCC3)cc2)c1,/,.,65,75,.,.
CCNC(=O)Nc1ccc2c(c1)C(=O)N(C)[C@H]1CC[C@@H](CC(=O)NCc3ccc(F)cc3)O[C@H]1CO2,.,/,/,/,.,/
Cn1cccc1-c1nc2ccc(NC(=O)c3ccccc3)cc2[nH]1,/,.,.,.,.,.
COc1ccc(C(=O)COC(=O)CN2C(=O)c3ccccc3C2=O)c(OC)c1,.,/,19,.,.,.
O=C1C(NS(=O)(=O)c2ccccc2)=C(N2CCN(c3ccc(F)cc3)CC2)C(=O)c2ccccc21,.,.,.,86.8,.,.
COc1ccc(OCC(=O)NNC(=O)Nc2cccc(Cl)c2)cc1,.,.,.,.,.,.
C[C@@H]1CCCCO[C@H](CN(C)C(=O)c2ccncc2)[C@H](C)CN([C@H](C)CO)C(=O)c2cc(NC(=O)C3CCCCC3)ccc2O1,.,/,/,/,.,/
CCOC(=O)c1nc(NNC(=O)c2ccc([N+](=O)[O-])cc2)sc1C,.,.,.,91,.,.
OCCCNc1c2ccccc2nc2ccccc12,.,.,19,.,97,.
COc1cc2c(cc1OC)C(=Cc1ccc(N(C)C)cc1)C=C2,.,.,.,76,.,.
CCc1cccc(CC)c1N1C(=O)c2cc(N3CCOCC3)c([N+](=O)[O-])cc2C1=O,/,.,.,75.0,.,.
C/C(CC(=O)Nc1ccccn1)=N\NC(=O)c1ccccc1O,.,.,.,73,.,.
Cc1cc(C(=O)Nc2ccc3c(c2)C(=O)N(C)[C@H]2CC[C@@H](CC(=O)NCC(F)(F)F)O[C@H]2CO3)no1,.,/,/,/,.,/
COc1ccc(CCNC(=O)c2ccc(N(C)S(=O)(=O)c3ccc(C)cc3)cc2)cc1OC,.,.,.,74,.,.
CCc1ccccc1NC(=O)c1ccc2nc(N3CCOCC3)sc2c1,.,.,.,.,.,.
O=C(NC(=S)NNC(=O)c1ccccc1O)c1ccco1,.,.,.,110,.,.
